Source: ChEMBL document CHEMBL1157849, “The influence of the aziridinyl substituent of benzimidazoles and benzimidazolequinones on toxicity towards normal and Fanconi anaemia cells” (Eur J Med Chem, 2010)
Active and inactive are the calls of the source. The rule behind the calls is not given here.

Legend:
[1] = Cytotoxicity against human GM00637 cells after 24 hrs by MTT assay; type: cell-based; conditions: GM00637, 24 h
Outline: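 Cells seeded at 10,000 per well and left 48 h to adhere, then exposed to test solutions in DMSO (2.5% final) for 24 h at 37 °C under humidified 5% CO₂. MTT read-out at 550 nm with 690 nm reference. Viability is expressed as percent of DMSO-only control. IC50 is the concentration reducing mean viability to 50% of control, estimated by nonlinear regression of dose-response curves.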

PD20i = test: Cytotoxicity against FANCD2-deficient human PD20i cells at 0.001 uM after 24 hrs by MTT assay; type: functional, cell-based
Outline: (§1)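 PD20i and PD20:RV human fibroblasts grown in alpha-MEM with 15% uninactivated FBS, penicillin–streptomycin, 2 mM L-glutamine, 37 °C, 5% CO₂. Cells seeded at 10,000/well, both lines in parallel on the same plate, adhered 48 h. Compound added in DMSO (2.5% final), 24 h at 37 °C. MTT read at 550 nm (690 nm reference). Viability as % of DMSO-only control, mean of at least three independent experiments.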

Homo sapiens = species: Homo sapiens; test: Cytotoxicity against wild type FANCD2 expressing human PD20:RV cells at 0.001 uM after 24 hrs by MTT assay; type: functional, cell-based; outline: as §1

| Compound | IC50 [1] [µM] | Activity (PD20i) | Activity (Homo sapiens) |
| --- | --- | --- | --- |
| O=C1C=CC(=O)c2c1ncn2C[C@@H]1CN1C(c1ccccc1)(c1ccccc1)c1ccccc1 (stereo not given in full) | 0.15 | Active |  |
| COC1=CC(=O)c2c(nc3n2CCCCC3)C1=O | > 1.5 |  |  |
| COc1ccc(OC)c2c1ncn2C[C@@H]1CN1C(c1ccccc1)(c1ccccc1)c1ccccc1 (stereo not given in full) | 1.26 |  |  |
| CCn1cnc2c(OC)ccc(OC)c21 | > 10 |  |  |
| CCn1cnc2c1C(=O)C=CC2=O | 0.58 |  |  |
| O=C1C(N2CC2)=CC(=O)c2c1nc1n2CCCC1 | 1.06 |  |  |
| O=C1C(N2CC2)=CC(=O)c2c1nc1n2CCC1 | 0.29 | Active | Active |
| CO[C@@]12[C@H](COC(N)=O)C3=C(C(=O)C(C)=C(N)C3=O)N1C[C@@H]1N[C@@H]12 [MITOMYCIN] | 0.9 |  |  |
| O=C1C(N2CC2)=CC(=O)c2c1nc1n2CCCCC1 | 0.56 |  |  |
| COC1=CC(=O)c2c(nc3n2CCCC3)C1=O | > 1.5 |  |  |
| COC1=CC(=O)c2c(nc3n2CCC3)C1=O | 0.36 | inactive |  |
